This is a sample that favours compounds with a hit; in the whole collection about 2.7% have one here.
Rev-erbA mod: Rev-erb alpha (human) modulation. P20393. activity, % at 10 µM. 0.79% of 370,000 active. Rev-erbα–FITC-DNA binding, fluorescence polarization, 90 min;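 active = activity above about 14%, limit read from the data; passing the limit was not always enough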
Target sequence (P20393 whole entry, looked up): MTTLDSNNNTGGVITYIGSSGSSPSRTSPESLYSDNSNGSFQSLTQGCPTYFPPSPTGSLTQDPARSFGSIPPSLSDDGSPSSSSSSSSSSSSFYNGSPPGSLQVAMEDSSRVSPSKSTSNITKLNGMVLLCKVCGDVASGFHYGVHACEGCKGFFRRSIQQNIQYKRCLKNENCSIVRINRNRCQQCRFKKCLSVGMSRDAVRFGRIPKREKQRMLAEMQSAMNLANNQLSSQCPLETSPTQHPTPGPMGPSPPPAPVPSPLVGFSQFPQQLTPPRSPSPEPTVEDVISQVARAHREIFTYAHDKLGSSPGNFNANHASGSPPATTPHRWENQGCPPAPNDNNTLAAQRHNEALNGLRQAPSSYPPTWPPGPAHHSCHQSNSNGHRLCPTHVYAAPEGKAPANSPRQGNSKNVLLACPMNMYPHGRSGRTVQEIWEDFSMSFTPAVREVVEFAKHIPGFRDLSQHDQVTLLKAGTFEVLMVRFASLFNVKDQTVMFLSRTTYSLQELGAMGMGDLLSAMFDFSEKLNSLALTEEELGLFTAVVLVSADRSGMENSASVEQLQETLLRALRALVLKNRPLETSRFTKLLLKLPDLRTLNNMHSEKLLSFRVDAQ
bovine MsrA act: activates bovine MsrA enzyme | purified bovine MsrA, absorbance read-out | activation, % at 10.6 µM | 0.3% of 360,000 active; in the data active = activation above about 7.5%
ARFGAP1 inh: inhibits rat ARF GTPase activating protein 1; Q62848; 0.26% of 360,000 active; Arfgap1-stimulated ARF1 GTP hydrolysis, GDP FP detection; inhibition, % at 16.5 µM;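 active = inhibition above a per-plate limit, mean inhibition of low control wells plus 3 SD, cut at about 25% in these data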
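system = rat Arfgap1 catalytic domain, aa 1-136 | technique = FP, GDP Alexa 633 tracer displaced from anti-GDP antibody, 620/688 nm | compound = one concentration, 16.5 µM, DMSO 1.26% | medium = HEPES-based buffer, pH 7.5 | timing = compound-enzyme preincubation 20 min, reaction 120 min, detection 60 min, 25 °C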
MsrA inh: inhibits bovine methionine sulfoxide reductase A; purified bovine MsrA, absorbance read-out; inhibition, % at 15.5 µM; AID 651718; 0.75% of 360,000 active; in the data active = inhibition above about 4.5%
sPLA2-III inh: Inhibits HGIII-sPLA2 liposome hydrolysis, primary screen; Q9NZ20; QFRET BODIPY PC-A2 liposome hydrolysis, fluorescence; inhibition, % at 12.2 µM; 0.56% of 370,000 active;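 active = inhibition above mean plus 3 SD of compounds lying within the high and low control bounds, cut at about 19% in these data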
ASAP1 inh: ASAP1 ArfGAP inhibition; Q9ULH1; ASAP1-stimulated ARF1 GTP hydrolysis, GDP FP detection; inhibition, % at 16.5 µM; 0.19% of 360,000 active; AID 624377; in the data active = inhibition above about 25%
Rev-erbA confirm: Rev-erb alpha (human) modulation, hit confirmation | shares compounds with Rev-erbA mod | Rev-erb alpha FITC-DNA binding, fluorescence polarization, 90 min | activation, % at 25 µM | 61% of 3,000 active;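 active = activation at or above a set limit, or at least 3 SD above the negative control mean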
RORg counter: affects RORgamma DNA binding in a Rev-erb alpha counter-screen | shares compounds with Rev-erbA mod | purified RORgamma protein-FITC-DNA binding, fluorescence polarization | IC50, µM | 8% of 910 active | AID 1259320;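 active = Compounds whose fitted half-maximal concentration for disrupting protein-DNA binding is below 10 micromolar; the record names Rev-erb in its text, so the target is in doubt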
Each line names hits and unclear results; the compound was inactive in the other large screens (follow-up assays come after a bar, where shown).

O=C(CCCCCn1c(=S)[nH]c2ccccc2c1=O)NCc1ccc2c(c1)OCO2	none
COC(=O)C1CN(Cc2ccc(F)cc2)CCS(=O)(=O)N1Cc1ccc(OC)cc1 (stereo not drawn)	none (no result: bovine MsrA act, ARFGAP1 inh, MsrA inh, ASAP1 inh)
CN(C)C(=O)CNc1ccn2nc(-c3cccc(Cl)c3)cc2n1	none
O=S(=O)(c1ccc(F)cc1)c1nc(-c2ccco2)oc1NCCCn1ccnc1	none
Cc1cc(OC(C)C(=O)NCc2cccnc2)c2c(C)c(C)c(=O)oc2c1 (stereo not drawn)	none
CCOc1cc2[nH]c(=S)n(CCC(=O)N3CCc4ccccc4C3)c(=O)c2cc1OCC	Rev-erbA mod 59 | Rev-erbA confirm 62 | RORg counter inactive
COc1ccc(C(=O)NC(C)C2CC3CCC2C3)cc1 (stereo not drawn)	none
N#C/C(=C\c1ccccc1C(=O)O)c1nc2ccccc2[nH]1	none
COc1ccc(C(=O)N2CCCC(CCC(=O)NCc3ccc(F)c(F)c3)C2)o1 (stereo not drawn)	Rev-erbA mod 15 | Rev-erbA confirm inactive
N#Cc1cc(F)cc(OC[C@@H](O)CN2CCC(C(O)(c3ccccc3)c3ccccc3)CC2)c1	none (no result: bovine MsrA act, ARFGAP1 inh, MsrA inh, ASAP1 inh)
COc1ccccc1C(=O)Nc1ccc2oc(-c3ccc(F)cc3)nc2c1	Rev-erbA mod 36.5 | Rev-erbA confirm 32.9 | RORg counter inactive
CCOC(=O)c1sc(NC(=O)c2ccc(S(=O)(=O)N(C)C)cc2)nc1C	Rev-erbA mod 36.1 | Rev-erbA confirm 38.1 | RORg counter inactive
COC(=O)C1=C(C)N(Cc2cccc(C(F)(F)F)c2)C(=NCc2ccc(C(F)(F)F)cc2)NC1c1ccccc1 (stereo not drawn)	none (no result: bovine MsrA act)
O=c1c(-c2cccnc2)nc2ccccc2n1C(c1ccccn1)c1nc2ccccc2[nH]1 (stereo not drawn)	none (no result: bovine MsrA act)
COc1ccc(C(=O)N/N=C/c2c[nH]c3ccccc23)cc1	none
Oc1ccc(Cl)cc1-c1cc(-c2ccccc2Cl)[nH]n1	none
Cc1cc(C)cc(NC(=O)CCc2nc3sc4c(c3c(=O)[nH]2)CCCC4)c1	Rev-erbA mod 30 | Rev-erbA confirm inactive
COc1ccc(-c2cc(C(=O)N(C3CCCCC3)C3CCCCC3)no2)cc1	none (no result: bovine MsrA act, ARFGAP1 inh, MsrA inh, ASAP1 inh)
COc1ccc(C(=O)Nc2sc3c(c2C(=O)NCc2ccco2)CCCC3)cc1OC	Rev-erbA mod 25.7 | Rev-erbA confirm inactive
Cc1cc(C)c2nc(SCC(=O)N3CC(=O)Nc4ccccc43)c(C#N)cc2c1	Rev-erbA mod 98 | Rev-erbA confirm 64 | RORg counter inactive
CCN(CC)c1ccc2cc(S(=O)(=O)c3ccc(Cl)cc3)c(=O)oc2c1	Rev-erbA mod 17.4 | Rev-erbA confirm 18.5
O=C1c2ccccc2-c2nc3ccccc3nc21	none
COc1ccc(-n2cc(C(=O)c3cc4ccccc4oc3=O)c(C(C)=O)n2)cc1	Rev-erbA mod 23 | Rev-erbA confirm inactive
Cc1ccccc1NC(=O)CSc1nc2cc3c(cc2cc1C)CCC3	Rev-erbA mod 102 | Rev-erbA confirm 23
CCOC(=O)c1c(NC(=O)CSc2nc(C)cc(C)c2C#N)sc(C(C)=O)c1C	Rev-erbA mod 35 | Rev-erbA confirm 17
O=C(NN1CCOCC1)c1cc(-c2ccc(Br)s2)nc2ccccc12	Rev-erbA mod 32 | Rev-erbA confirm inactive
O=C(O)CCC1C(=O)NC(=O)CC1c1ccccc1 (stereo not drawn)	none
COc1ccc(C(=O)Nc2ccc(NC(=O)c3cc(OC)c(OC)c(OC)c3)cn2)cc1	Rev-erbA mod 20 | Rev-erbA confirm inactive
COc1ccc(-c2cc(C(F)(F)F)n3nc(C(=O)Nc4cc(C)on4)cc3n2)cc1OC	Rev-erbA mod 34.1 | Rev-erbA confirm 25.7
O=C(Nc1nnc(SCc2ccccc2)s1)c1cc2c(s1)CCCC2	Rev-erbA mod 52 | Rev-erbA confirm 34 | RORg counter inactive
CCOC(=O)c1cc2c(=O)c3ccccc3oc2nc1C	Rev-erbA mod 53.1 | Rev-erbA confirm 44.0 | RORg counter inactive
O=C(O)c1ccc(-n2cccn2)nc1	none
CC(C)c1nnc(NC(=O)c2ccc3c(c2)OCO3)s1	none
Cc1ccc(OCC(=O)O/N=C(\N)c2ccncc2)cc1C	Rev-erbA mod 22 | Rev-erbA confirm inactive
CCCN(CCC)S(=O)(=O)c1ccc(C(=O)Nc2nc(-c3ccccc3)c(C(=O)OCC)s2)cc1	Rev-erbA mod 33.3 | Rev-erbA confirm inactive
O=S1(=O)c2ccc(Br)cc2OC[C@@H](Cc2ccccc2)N1Cc1cn(Cc2ccc(Cl)cc2)nn1	none (no result: bovine MsrA act, ARFGAP1 inh, MsrA inh, ASAP1 inh)
CCC(C)CNC(=O)CN1C(=O)C2CCCCN2C(=O)c2ccccc21 (stereo not drawn)	none (no result: bovine MsrA act, ARFGAP1 inh, MsrA inh, ASAP1 inh)
COc1ccc(C(=O)Nc2ccc(NC(=O)c3cccc(OC)c3)cn2)cc1	Rev-erbA mod 18 | Rev-erbA confirm inactive
Cn1c(=O)c(C(=O)COC(=O)c2cc(C(F)(F)F)nc3ccccc23)c(N)n(Cc2ccccc2)c1=O	none (no result: bovine MsrA act)
COc1ccc2cc(C#N)c(SCC(=O)Nc3nonc3C)nc2c1	Rev-erbA mod 67 | Rev-erbA confirm 27
CCCCOC(=O)c1ccc(NC(=O)CSC2=Nc3ccccc3C3CC=NN23)cc1 (stereo not drawn)	none
O=[N+]([O-])c1cccc(N=Nc2ccc(O)cc2O)c1	none
NC(=O)C1CC(=O)N(c2ccc(OCc3ccc(Cl)cc3Cl)cc2)C1 (stereo not drawn)	none
OCCCN1CCC2(CCC(c3ccccc3)CC2)C1 (stereo not drawn)	none (no result: bovine MsrA act, ARFGAP1 inh, MsrA inh, ASAP1 inh)
CC(C)CC1NC(=O)c2cc3ccccc3cc2-n2c1nc1ccc(Cl)cc1c2=O (stereo not drawn)	Rev-erbA mod 16 | Rev-erbA confirm inactive
COc1cc(C(=O)Nc2sc3c(c2C(=O)NCc2ccco2)CCCC3)cc(OC)c1OC	Rev-erbA mod 26.9 | Rev-erbA confirm inactive
CCc1ccc(NC(=O)CSc2nnc(-c3n[nH]c4ccccc34)n2-c2ccccc2)cc1	Rev-erbA mod 34 | Rev-erbA confirm 38 | RORg counter inactive
CC1(C)CC(=O)C=C(c2ccc(-c3ccc(OC(F)(F)F)cc3)cc2)C1=O	none
CCCCNC(=O)C[C@H]1C[C@@]2(C(=O)OC)C(=C[C@H](C(C)C)O[C@@H]2C2CC2)N(Cc2ccc(Cl)cc2Cl)C1=O	none (no result: bovine MsrA act, ARFGAP1 inh, MsrA inh, ASAP1 inh)
Cn1c(/C(C#N)=C(\O)COc2ccc3ccccc3c2)nc2ccccc21	Rev-erbA mod 22.8 | Rev-erbA confirm inactive
C#CCN1CC(N(C)CCOC(=O)CC2C=CCC2)CS1(=O)=O (stereo not drawn)	none (no result: bovine MsrA act, ARFGAP1 inh, MsrA inh, ASAP1 inh)
C=CCN1C(=O)[C@@H](CC(=O)NCC2CCCCC2)[C@]2(C(=O)OCC)CCCCC/C=C/12	none (no result: bovine MsrA act, ARFGAP1 inh, MsrA inh, ASAP1 inh)
COc1ccc(C(=O)c2c(-c3ccc(OC)cc3)oc3ccc(-c4ccc(OC)nc4)cc23)cc1	Rev-erbA mod 17 | Rev-erbA confirm inactive
CC1CCC2(CCC(=O)N2CCCO)CC1 (stereo not drawn)	none (no result: bovine MsrA act, ARFGAP1 inh, MsrA inh, ASAP1 inh)
CCCCCCc1cc2cc(C(=O)Nc3ccccc3)c(=O)oc2cc1O	Rev-erbA mod 91 | Rev-erbA confirm 43 | RORg counter 6.3

Screening results deposited in PubChem BioAssay by several laboratories.
